Measured values taken from ChEMBL document CHEMBL5321226, “Structure-directed identification of pyridine-2-methylamine derivatives as MmpL3 inhibitors for use as antitubercular agents” (Eur J Med Chem, 2023).
≈ marks a conversion by molar mass, not a printed value.

How the values were obtained:
Type in all cases: functional
Conditions in all cases: time 7-14 day
[1] = system: Mycobacterium tuberculosis; test: Antimycobacterial activity against N-cycloheptyl-4,6-dimethyl-1H-indole-2-carboxamide-resistant Mycobacterium tuberculosis IAR2 harboring MmpL3 S288T mutant assessed as bacterial growth inhibition incubated for 7 to 14 days by MABA assay
[2] = system: Mycobacterium tuberculosis; test: Antimycobacterial activity against extensively drug resistant Mycobacterium tuberculosis TF274 assessed as bacterial growth inhibition incubated for 7 to 14 days by MABA assay
Procedure, shortened: (§1)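 Clinical M. tuberculosis isolates were tested in a microplate Alamar Blue assay (MABA), with isoniazid, rifampin, levofloxacin, ofloxacin and kanamycin as positive controls. The MIC is the lowest concentration giving at least a 90% reduction of the bacterial growth signal, averaged over three individual measurements.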

[3] = system: Mycobacterium tuberculosis; test: Antimycobacterial activity against multidrug resistant Mycobacterium tuberculosis V2475 assessed as bacterial growth inhibition incubated for 7 to 14 days by MABA assay; procedure, shortened: as §1
[4] = system: Mycobacterium tuberculosis; test: Antimycobacterial activity against extensively drug resistant Mycobacterium tuberculosis R506 assessed as bacterial growth inhibition incubated for 7 to 14 days by MABA assay; procedure, shortened: as §1
[5] = system: Mycobacterium tuberculosis; test: Antimycobacterial activity against multidrug resistant Mycobacterium tuberculosis KZN494 assessed as bacterial growth inhibition incubated for 7 to 14 days by MABA assay; procedure, shortened: as §1

SMILES | MIC90 [1] | MIC90 [2] | MIC90 [3] | MIC90 [4] | MIC90 [5]
Cc1cc(C)c2cc(C(=O)NC3CCCCCC3)[nH]c2c1 | 0.013 µg/mL (≈ 0.0457 µM) | – | – | – | –
c1ccc(-c2ccc(-c3ccnc(CN4CCC5(CCCC5)CC4)c3)cc2)cc1 | 1 µg/mL (≈ 2.61 µM) | 0.004 µg/mL (≈ 0.0105 µM) | 0.063 µg/mL (≈ 0.165 µM) | 0.031 µg/mL (≈ 0.081 µM) | 0.016 µg/mL (≈ 0.0418 µM)
NNC(=O)c1ccncc1 [ISONIAZID] | 0.04 µg/mL (≈ 0.292 µM) | 8 µg/mL (≈ 58.3 µM) | 16 µg/mL (≈ 117 µM) | 8 µg/mL (≈ 58.3 µM) | 16 µg/mL (≈ 117 µM)
NC[C@H]1O[C@H](O[C@H]2[C@H](O)[C@@H](O[C@H]3O[C@H](CO)[C@@H](O)[C@H](N)[C@H]3O)[C@H](N)C[C@@H]2N)[C@H](O)[C@@H](O)[C@@H]1O [KANAMYCIN] | – | > 128 µg/mL | 2 µg/mL (≈ 4.13 µM) | > 128 µg/mL | 2 µg/mL (≈ 4.13 µM)
C[C@H]1COc2c(N3CCN(C)CC3)c(F)cc3c(=O)c(C(=O)O)cn1c23 [LEVOFLOXACIN ANHYDROUS] | – | 1 µg/mL (≈ 2.77 µM) | – | 2 µg/mL (≈ 5.53 µM) | –
CC1COc2c(N3CCN(C)CC3)c(F)cc3c(=O)c(C(=O)O)cn1c23 (stereo not given) [OFLOXACIN] | – | 8 µg/mL (≈ 22.1 µM) | 0.5 µg/mL (≈ 1.38 µM) | 4 µg/mL (≈ 11.1 µM) | 0.5 µg/mL (≈ 1.38 µM)
CO[C@H]1/C=C/O[C@@]2(C)Oc3c(C)c(O)c4c(O)c(c(/C=N/N5CCN(C)CC5)c(O)c4c3C2=O)NC(=O)/C(C)=C\C=C\[C@H](C)[C@H](O)[C@@H](C)[C@@H](O)[C@@H](C)[C@H](OC(C)=O)[C@@H]1C [RIFAMPIN] | – | > 128 µg/mL | 4 µg/mL (≈ 4.86 µM) | > 128 µg/mL | 128 µg/mL (≈ 156 µM)
